Bioassay records (PubChem)
MrgX1 ag – human MrgX1 receptor agonism, primary screen. MrgX1-HEK293 cells, Fluo-4 calcium fluorescence, agonist mode; active compounds read high. B-score at 10 µM. 310,000 compounds, 0.44% hits. AID 588627;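 active = calcium response B-score plate-corrected fluorescence ratio at least 3 library SD, with starting fluorescence B-score inside 5 SD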
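Material: HEK293 cells stably expressing human MrgX1 receptor | Quantity: 15,000 cells per well | Times: Cells plated overnight, dye loaded 0.5 h 37 °C, 0.5 h room temperature | Measured by: Kinetic Fluo-4 NW fluorescence of intracellular calcium | Control set: Positive and negative controls per plate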
RGS4 act – RGS4 potentiation or activation. HEK293 M3R/inducible RGS4, carbachol calcium flux Fluo4; active compounds read low. 310,000 compounds, 0.92% hits. B-score at 10 µM;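 active = B-score of the integrated calcium signal more than 4 SD below the library mean, with starting fluorescence not abnormally high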;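 also: negative B-score means reduced calcium response which marks RGS4 activation or potentiation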
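Assay system: HEK293 FlpIn-TREx cells, stable M3R, doxycycline-inducible RGS4 / Probe or stimulus: carbachol, ECmax concentration / Times: overnight RGS4 induction, 30 min dye load 37 °C, 20 min compound RT / Signal: kinetic calcium fluorescence imaging with Fluo4-AM dye, 2 µM / Measure: Agonist-evoked peak-minus-minimum fluorescence over baseline, integrated ratio, B score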
MrgX1 antagonist – blocks BAM8-22 activation of human MrgX1 receptor. Q96LB2. MRGX1-HEK293 calcium flux, Fluo-4, BAM8-22 antagonism; active compounds read low. B-score at 10 µM. 310,000 compounds, 1.3% hits;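 active = calcium-response B-score plate-corrected more than 3 library SD below zero, starting fluorescence within 5 deviations, no agonist response on first addition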;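 also: peak minus trough fluorescence over baseline after final BAM8-22 challenge near maximal dose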
RGS4 block – human RGS4 inhibition; B-score at 10 µM; HEK293 M3R/RGS4 inducible, Fluo-4 calcium flux; active compounds read high; triggered by carbachol at its EC20; 310,000 compounds, 0.45% hits; P49798; AID 463165;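 active = B-score, a plate-corrected calcium signal, over three deviations above library mean, with baseline fluorescence within five deviations of library mean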;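 also: RGS4 expression induced by doxycycline in cells with stable M3 receptor; B-score is computed from the integrated fluorescence ratio over baseline after carbachol; higher B-score means a larger calcium signal and so more RGS4 inhibition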
Target sequence (P49798 whole entry, looked up): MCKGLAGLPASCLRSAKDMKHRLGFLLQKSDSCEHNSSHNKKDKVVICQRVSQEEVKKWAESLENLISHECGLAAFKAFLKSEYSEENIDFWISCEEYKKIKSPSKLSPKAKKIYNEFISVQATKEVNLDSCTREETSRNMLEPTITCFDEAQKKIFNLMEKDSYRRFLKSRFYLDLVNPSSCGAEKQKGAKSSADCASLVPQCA
MrgX1 allo act – human MrgX1 positive allosteric modulation, primary screen; Q96LB2; MrgX1-HEK293, Fluo-4 calcium flux, FDSS; active compounds read high; B-score at 10 µM; 310,000 compounds, 0.63% hits; AID 588675;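 active = plate-corrected calcium response at least 3 library SD above typical, normal starting fluorescence, not activating the receptor alone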;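 also: compound read alongside a low EC10 to EC30 dose of BAM8-22 agonist; peak minus trough fluorescence over baseline measured at the second addition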
RGS4 inh valid – RGS4 inhibitor validation. shares compounds with RGS4 block. HEK293 M3R/RGS4, carbachol calcium Fluo-4 fluorescence; carbachol added at its EC20; 0 = buffer wells, 100 = carbachol control. calcium response, % at 10 µM. 1,700 compounds, 65% hits. AID 492999;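 active = duplicate-averaged calcium response above the buffer-only control mean plus 5 SD of those controls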;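 also: integrated fluorescence ratio F max minus min over baseline F0; higher response in RGS4-induced cells means RGS4 inhibition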
M3R Ca ctr – non-induced cell nonspecific activity of RGS4 inhibitors | 1,900 compounds, 20% hits | HEK293 M3R non-induced, carbachol calcium Fluo-4; submaximal (EC20) carbachol stimulus; buffer wells 0%, carbachol control wells 100% | activity (percent), % at 10 µM | shares compounds with RGS4 block; call rule not given here;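 also: RGS4 induction absent so cells express M3R without RGS4; higher means more calcium signal and flags a non-specific hit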
M3R basal Ca ctr – second counter-screen for RGS4 inhibitors: non-induced cells without carbachol. shares compounds with RGS4 block. HEK293 M3R/RGS4 non-induced, Fluo-4 calcium, no carbachol; normalised: buffer wells 0%, carbachol wells 100%. calcium response (agonist-mode artifact), % at 10 µM. 1,900 compounds, 22% hits. AID 493001;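 active = duplicate-averaged calcium rise in uninduced cells above buffer wells' mean plus 5 SD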
* = called active by the depositor; i = inactive; / = no result shown. Hits are enriched below; roughly 3.5% of the tested compounds scored in any of these assays.

SMILES	MrgX1 ag	RGS4 act	MrgX1 antagonist	RGS4 block	MrgX1 allo act	RGS4 inh valid	M3R Ca ctr	M3R basal Ca ctr
O=C(CSc1c[nH]c2ccccc12)N1CCOCC1	i	i	i	i	i	/	/	/
COC(=O)c1ccc(COc2ccccc2/C=C(\C#N)C(=O)Nc2ccccc2C)cc1	i	i	i	i	i	i	i	i
O=Nc1c(O)n(Cc2ccc(Cl)cc2Cl)c2ccccc12	i	i	i	6.6*	i	5.5%*	i	i
O=C(CCN1CCN(C(=O)c2ccccc2)CC1)c1ccc(Br)cc1	i	i	i	6*	i	i	i	10%*
Cc1cc(-c2csc(Nc3ccccn3)n2)ccc1F	i	i	i	5.4*	i	16%*	i	i
CC(OC(=O)CCCCCN=C1NS(=O)(=O)c2ccccc21)C(=O)Nc1cc(Cl)cc(Cl)c1 (stereo not given)	i	i	i	i	i	/	/	/
CC1=CC(C)(C)N2C(=O)C3(C(C#N)=C(N)Oc4cc(O)ccc43)c3c(C)c(C)cc1c32 (stereo not given)	i	i	i	5.9*	i	29%*	i	i
OCc1nc2ccccc2n1/N=C/c1cccs1	i	i	i	i	i	/	/	/
CCC(C)NC(=O)c1ccc(CS(=O)(=O)Cc2ccc(Cl)cc2)o1 (stereo not given)	i	i	i	i	i	/	/	/
O=C(O)CCCN1C(=O)/C(=C/c2ccc(-c3nc4ccccc4s3)o2)SC1=S	i	-9.2*	i	22*	i	8.0%*	i	389%*
Cc1ccsc1C(=O)NN=C1CCCCCC1	i	i	i	i	i	/	/	/
O=C(COC(=O)CNC(=O)C1CCCCC1)Nc1ccc(Cl)cc1F	i	i	i	i	i	/	/	/
O=C(O)CCCCCN1C(=O)/C(=C\c2ccc(-c3ccc(Cl)cc3)o2)SC1=S	i	-11*	i	36*	i	44%*	i	48%*
Fc1ccc2c(c1)/C(=N/Nc1ccccn1)CCS2	i	i	i	12*	i	14%*	i	i
N#CCCN1CCN(C2=NC(=O)/C(=C\c3cccs3)S2)CC1	i	i	i	i	i	/	/	/
C=CCNC(=O)/C(C#N)=C/c1ccc(OS(=O)(=O)c2ccc(C)cc2)c(OC)c1	i	i	i	4.8*	i	14%*	i	i
CCOC(=O)C1=C(COC(=O)COc2ccc(Br)cc2)NC(=O)NC1C (stereo not given)	i	i	i	i	i	/	/	/
COc1ccc(C(CNC(=O)c2cccc(S(=O)(=O)Nc3cccc(C)c3)c2)N2CCOCC2)cc1 (stereo not given)	i	i	i	i	i	/	/	/
COc1ccc(-c2noc(CCC(=O)N3CCC(C)CC3)n2)cc1	i	i	i	i	i	/	/	/
O=C(CCn1c(=S)oc2ccccc21)NC1CCCCCCC1	i	i	i	i	i	/	/	/
O=C(c1cc(Cl)ccc1OCc1ccccc1)N1CCOCC1	i	i	i	i	i	/	/	/
O=C1CCCC(O)=C1Sc1ccccc1C(=O)O	i	i	i	i	i	/	/	/
CC1CCc2c(sc(NC(=O)CSc3ncnc4c3cnn4-c3ccccc3Cl)c2C#N)C1 (stereo not given)	i	i	i	i	i	/	/	/
COc1ccc(Nc2nc(N3CCCC3)nc(N3CCCC3)n2)c(OC)c1	i	i	i	i	i	i	i	i
